From PubChem BioAssay
Compounds with a hit are over-represented: about 1.8% of the library has one in this group of screens.
Tb MetRS inh – blocks T. brucei methionyl-tRNA synthetase activity; purified T. brucei MetRS, ATP depletion, Kinase-Glo luminescence; inhibition, % at 11.9 µM; actives 0.4% (n = 360,000); AID 624268;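 active means inhibition above a per-plate cutoff of the control wells' mean inhibition plus 3 SD, cut at about 5.5% in these data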;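 further: 0% = DMSO wells median and 100% = median of wells with control inhibitor compound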
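Material – parasite MetRS enzyme · Medium – HEPES-MgCl2-KCl buffer plus DTT, spermine, BSA, pyrophosphatase · Reagent – ATP, methionine and E. coli bulk tRNA substrates · Times – 15 min enzyme-compound preincubation, 2 h reaction, 10 min detection, 25 °C · Measured by – luminescence of leftover ATP · Evaluation – percent inhibition relative to median high and low control wells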
APOBEC3G inh – APOBEC3G (human) deaminase inhibition; Q9HC16; recombinant A3G, ssDNA deamination FAM/TAMRA fluorescence; inhibition, % at 20 µM; actives 0.28% (n = 330,000); AID 493012;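 active means inhibition of at least 40% at 20 µM, with no more than 30% in the related APOBEC3A deaminase screen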;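 further: plate controls were DMSO wells with A3G for no effect and wells lacking A3G enzyme for full effect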
Target sequence (Q9HC16 whole entry, looked up): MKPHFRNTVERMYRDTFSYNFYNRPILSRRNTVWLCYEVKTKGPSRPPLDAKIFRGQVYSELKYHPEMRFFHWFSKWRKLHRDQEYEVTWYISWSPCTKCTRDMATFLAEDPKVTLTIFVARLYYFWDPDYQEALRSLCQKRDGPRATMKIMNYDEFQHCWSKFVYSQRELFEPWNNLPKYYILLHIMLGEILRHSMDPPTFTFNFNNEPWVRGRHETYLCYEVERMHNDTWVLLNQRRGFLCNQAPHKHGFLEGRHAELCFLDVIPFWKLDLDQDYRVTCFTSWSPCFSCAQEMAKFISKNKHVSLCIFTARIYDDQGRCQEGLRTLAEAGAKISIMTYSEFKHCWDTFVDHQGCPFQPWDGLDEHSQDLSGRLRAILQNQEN
pCIP destab – lowers stability of the mouse p/CIP coactivator protein; F442A p/CIP-EGFP cells, EGFP fluorescence, 16 h; decrease of EGFP signal, % at 10 µM; actives 0.01% (n = 290,000); AID 1984;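 active means EGFP signal decrease of at least 30% at 10 µM or well 3 SD below plate mean, unless failing retest; inactive means the rest, including hits failing retest or dose response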
PHOSPHO1 block – PHOSPHO1 (human) inhibition | actives 1.1% (n = 290,000) | AID 1565 | recombinant PHOSPHO1, absorbance phosphatase assay | inhibition, % at 13.3 µM; in the data active means inhibition above about 60%
APOBEC3A inh – inhibitors of human APOBEC3A DNA deaminase; actives 0.41% (n = 330,000); inhibition, % at 20 µM; AID 493011; recombinant A3A, FAM/TAMRA ssDNA deamination fluorescence; P31941;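 active means at least 40% inhibition at 20 µM here, with at most 30% in a related deaminase screen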;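 further: plate controls were A3A with DMSO for no effect and wells lacking A3A enzyme for full effect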
A3G conf – confirmation of human APOBEC3G DNA deaminase inhibitors | AID 493152 | recombinant A3G ssDNA deaminase, UDG/FAM-TAMRA fluorescence | inhibition, % at 20 µM | actives 72% (n = 890) | shares compounds with APOBEC3G inh;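 active means inhibition reaching a set limit in any replicate at 20 µM, the limit being 80% of the first screen's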
UDG ctr A3G – counter-screen for APOBEC3G inhibitors: E. coli UDG | 710 tested, under 10 active | inhibition, % at 20 µM | AID 504715 | UDG counterscreen, FAM/TAMRA oligo fluorescence | shares compounds with APOBEC3G inh;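 active means compounds giving 40% or more inhibition at 20 µM in any one of the three replicates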;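 further: plate controls were DMSO wells with UDG and oligo for no effect and DMSO wells lacking both for full effect; inhibitors lower the FAM signal released by uracil excision and alkaline cleavage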
Target sequence (P12295 whole entry, looked up): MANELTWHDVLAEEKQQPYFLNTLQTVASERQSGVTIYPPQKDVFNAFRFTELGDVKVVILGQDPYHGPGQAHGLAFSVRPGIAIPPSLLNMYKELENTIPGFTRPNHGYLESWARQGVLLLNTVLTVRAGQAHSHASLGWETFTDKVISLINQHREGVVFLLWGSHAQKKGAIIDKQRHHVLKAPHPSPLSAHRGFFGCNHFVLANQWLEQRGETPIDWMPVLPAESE
* hit, by the source's call; · = no result given.

SMILES | Tb MetRS inh | APOBEC3G inh | pCIP destab | PHOSPHO1 block | APOBEC3A inh | A3G conf | UDG ctr A3G
O=C(Nc1cccc(Br)c1)C1CCCC1 | 0 | -5 | · | · | -2 | · | ·
Cc1cc(C)c2c(=O)n(CC(=O)Nc3ccc(Cl)cc3)sc2n1 | 0 | 82* | 0 | -107 | -7 | 93* | 0
Cc1cc(C)c(C#N)c(=N)o1 | -1 | 58* | -4 | 35 | -2 | 90* | -2
O=C(COC(=O)c1ccc(O)cc1)Nc1ccc(Cl)cc1 | · | -6 | -12 | 30 | 2 | · | ·
Cc1cccc2c(Cl)cc(=O)[nH]c12 | · | -4 | -3 | -4 | -1 | · | ·
O=C1CSc2ccc(C(=O)Nc3cccc(S(=O)(=O)Nc4ccc(Br)cc4)c3)cc2N1 | 0 | 49* | -7 | 12 | -4 | 5 | 1
Cc1ccccc1-n1sc2cc(F)ccc2c1=O | 0 | 75* | -7 | 42 | 13 | 81* | -3
O=C(CSc1ccccc1)Nc1nnc(COc2ccc(Cl)cc2)s1 | 0 | 44* | -5 | 78* | 7 | 58* | -6
O=c1c2ccccc2sn1-c1ccc(S(=O)(=O)N2CCCCC2)cc1 | 0 | 64* | · | · | -2 | 65* | 2
S=c1[nH]nc(-c2ccncc2)n1/N=C/C=C/c1ccccc1 | 0 | 63* | -19 | 93* | -5 | 90* | -4
Cn1c(-c2cc3c(C(F)(F)F)nn(C)c3s2)n[nH]c1=S | 1 | 53* | -1 | -5 | -2 | 77* | 1
CCNC(=S)Nc1ccc2c(c1)c(=O)n(C)n2-c1cc(C)cc(C)c1 | 0 | · | · | · | · | · | ·
N#CC1=C(S)N=C(N)C(c2nc(-c3ccccc3)cs2)C12CCCC2 (stereo not given) | 2 | -6 | 1 | 43 | -4 | · | ·
CCCN(C(=O)c1ccco1)c1nnc(-c2cccc(C)c2)s1 | -1 | 65* | -9 | 27 | 1 | 0 | ·
COC(=O)CSc1nc(N)c2c3c(sc2n1)C(c1ccccc1)SC(c1ccccc1)C3 (stereo not given) | 0 | 43* | -16 | -15 | -1 | 4 | 2
CCCCCCNC(=O)N[C@@H](C(=O)NCCC[C@H]1CN2C(=NC[C@@H]2Cc2ccccc2)N1CCc1cccc(OC)c1)C(C)C | · | 54* | -4 | 26 | 10 | 32* | ·
CCN(CC)c1ccc(NC(=O)c2ccc(=O)[nH]c2)cc1S(=O)(=O)Nc1ccccc1OC | 0 | 56* | -22 | 17 | -1 | 38* | -3
Nc1ccc(Br)cc1C(=O)O | -1 | 1 | 6 | -17 | 2 | · | ·
Cc1ccc(/C=N/n2c(-c3cccnc3)n[nH]c2=S)s1 | 0 | 55* | 2 | 10 | -2 | 71* | 2
O=C1CC(O)(c2ccccc2)C(c2ccccc2)=C1c1ccccc1 (stereo not given) | 0 | 6 | -4 | -17 | 3 | · | ·
O=C(Nc1cccc(N2C(=O)C=CC2=O)c1)c1cccs1 | 0 | 55* | · | · | 24 | 58* | ·
Cc1cc(-c2n[nH]c(=S)n2/N=C/C=C/c2ccccc2)n[nH]1 | 0 | 46* | 2 | 49 | -2 | 72* | 1
O=C(CCN1C(=O)/C(=C/c2ccc(Cl)cc2)SC1=S)Nc1ccc(C(=O)O)cc1 | 0 | 40* | -4 | · | -4 | -5 | -3
CCc1ccc(NC(=O)C2CCN(S(=O)(=O)c3c(C)noc3/C=C/N(C)C)CC2)cc1 | 0 | -3 | 9 | 7 | -5 | · | ·
CC[n+]1c(/C=C2\C=C(C)CC(C)(C)C2)sc2ccccc21 | -1 | 50* | -5 | 100* | 20 | 57* | ·
SMILES | Tb MetRS inh | APOBEC3G inh | pCIP destab | PHOSPHO1 block | APOBEC3A inh | A3G conf | UDG ctr A3G
Cc1cc(/C=N/Nc2ccc([N+](=O)[O-])cn2)c(C)n1-c1ccccc1 | 0 | 4 | -6 | 59 | 3 | · | ·
O=C(NCc1ccco1)c1ccc(Cl)nc1 | -1 | 4 | -10 | 1 | 12 | · | ·
N#CC1(NC(=O)CSc2nnc(Nc3ccccc3F)s2)CCCC1 | 0 | 0 | · | · | 2 | · | ·
CN(CC(=O)Nc1ccc(Cl)cc1)C(=O)C1CCCC1 | 0 | -1 | · | · | -5 | · | ·
Cc1cc(SCC(=O)N/N=C/c2ccccc2C(=O)O)c(C)cc1Br | -1 | -1 | -9 | 27 | 1 | · | ·
COc1cc(O)c(C=Nc2ccccc2NS(=O)(=O)c2ccc(C)cc2)c(OC)c1 | 0 | · | · | · | · | · | ·
Cc1onc(-c2ccccc2)c1C(=O)Nc1nnc(COc2ccc(Cl)cc2)s1 | -1 | 58* | -16 | 37 | -1 | 38* | -3
CCOc1ccc2nc(-c3ccccc3)nc(SCC(=O)Nc3ncc(C)s3)c2c1 | -1 | -6 | 7 | -3 | -3 | · | ·
CC(NC(=S)NCCN1CCOCC1)C12CC3CC(CC(C3)C1)C2 (stereo not given) | 0 | -6 | 0 | -1 | -5 | · | ·
S=c1nc(-c2ccco2)[nH][nH]1 | -1 | 81* | -13 | 98* | -2 | 94* | -4
O=C(NCc1n[nH]c(=S)n1-c1ccc(Br)cc1)c1ccc(S(=O)(=O)N2CCCC2)cc1 | -1 | 6 | -12 | -64 | -4 | · | ·
O=C(c1cccc(S(=O)(=O)Nc2ccc(F)cc2)c1)N1CCC1 | 0 | -6 | · | · | -2 | · | ·
CC1(C)N=C(N)N=C(N)N1c1ccc(OCC(=O)N2CCOCC2)c(Cl)c1 | 0 | · | · | · | · | · | ·
Cc1ccccc1NC(=S)c1ccc2ccccc2n1 | 0 | 42* | 0 | -36 | -3 | 40* | 1
COc1ccc(C2NS(=O)(=O)N=C2N)cc1 (stereo not given) | -1 | -2 | 2 | 14 | 1 | · | ·
COc1ccccc1/C=C/C=N/n1c(-c2ccncc2)n[nH]c1=S | -1 | 47* | -21 | 79* | -6 | 80* | 4
Cc1cc(/C=C(/C#N)c2nc3ccccc3[nH]2)c(C)n1-c1ccccc1C(=O)O | 2 | 13 | 5 | 11 | 29 | · | ·
Cn1ccsc1=NC(=O)c1cccc(OC(F)F)c1 | 0 | -4 | -4 | 31 | 0 | · | ·
CCn1c(SCC(=O)N2CCCCC2C)nc2c1c(=O)n(C)c(=O)n2C (stereo not given) | -1 | -8 | -12 | 37 | 0 | · | ·
c1ccc2c(c1)OCC(c1nnc3sc(-c4ccc5c(c4)OCO5)nn13)O2 (stereo not given) | 0 | 57* | -9 | 84* | -2 | 48* | -3
CCn1ccnc1CN1CCC(n2nccc2NC(=O)c2ccccc2OC)CC1 | 0 | -6 | -6 | 41 | -1 | · | ·
COc1ccc(C2NC(=S)N3C(c4ccc(OC)cc4)NC(=S)N23)cc1 (stereo not given) | 0 | 45* | -3 | 98* | -3 | 34* | -3
CCOC(=O)c1sc(N/N=C/c2ccccc2)nc1C | 0 | 53* | -6 | -10 | 2 | 64* | 2
Cc1nc(SCc2ccc(O)c([N+](=O)[O-])c2)c([N+](=O)[O-])[nH]1 | 0 | 63* | -11 | 51 | 0 | 58* | -2
